Compound activity deposited in PubChem BioAssay by Broad Institute.
Ecoli rRNA inh = inhibits bacterial ribosomal RNA function over humanized ribosomes | E. coli WT GFP vs humanized-ribosome RFP mutants, fluorescence, 24 h; active compounds read low; DMSO median 0, no signal -100 | 350,000 tested, 1.6% active | GFP signal change (wild-type ribosome), % (test concentration not listed);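 active = significant combined selectivity score with lowered wild-type GFP, culture density cut under 30%, mutant RFP and density less affected; inactive = any of these conditions unmet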
CFTR F508del cor = correctors of CFTR F508del function in bronchial epithelial cells; CFBE cells, YFP halide quenching; stimulated with forskolin plus potentiator P3; % fluorescence drop versus neutral controls; activity (quench increase), % at 7.58 µM; 350,000 tested, 0.36% active; AID 720511;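 active = mean added fluorescence quench of at least 8% versus neutral control, with both replicates also reaching 8%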;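 note: cells transiently co-express mutant CFTR-F508del with the halide-sensitive YFP; corrector assay measuring rescue of mutant channel to the surface after 24 h compound exposure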
GSIS activator = primary screen for activators of insulin secretion dependent on glucose, INS-1E cells, GLuc reporter luminescence; INS-1E GLuc reporter insulin secretion, 2-3 h; activation, % at 16.6 µM; 370,000 tested, 0.61% active; AID 743287;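 active = lowest replicate activation of at least 40%, so every replicate reaches that level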;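 note: 0% = median of neutral control wells and 100% = median of IBMX positive control wells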
Env fusion inh = blocks HIV Env-driven cell-cell fusion | HeLa-JRFL Env/CEM21 cell fusion, luciferase | AID 651610 | 360,000 tested, 1.1% active | inhibition, % at 12.3 µM;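 active = mean replicate inhibition score of at least 50 and every replicate individually at or above 50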;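 note: 0% = plate neutral controls and 100% = maraviroc near 300 nM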
Cneo AK release = causes C. neoformans cell lysis | adenylate kinase release luminescence, 4 h; normalised: neutral wells 0, clomiphene wells 100 | 360,000 tested, 0.2% active | lysis activity, % at 15 µM;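 active = mean lysis activity across replicates of at least 80%, whatever share of replicates individually reach that level; inactive = mean lysis activity below 80%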
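Test system: log-phase Cryptococcus neoformans yeast cells; Quantity: yeast cell density of 5 × 10^6 cells/mL; Buffer or medium: YPD; Doses: single compound concentration per well; Timing: 4 h at 37 °C static, read 1 h later; Measured by: AK luminescence; Read-out basis: lysis from increased AK signal; Control set: Clomiphene as positive control.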
miR122 inh = miR-122 inhibition in Huh7 cells; Huh7 miR-122 Renilla luciferase sensor, 48 h; neutral wells = 0, positive control = 100; 340,000 tested, 0.3% active; activation (reporter increase), % at 12.5 µM;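 active = mean replicate activation score at least 90 and every replicate individually at or above 90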;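 note: higher luciferase means less miR-122 activity so hits act as miR-122 inhibitors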
* = called active by the depositor; [ ] = dose if it differs, or a comment. Only some compounds are listed: those with a hit (about 3.1% of all), similar ones and a draw of the others.

Cc1cccc(OCc2nnc(SCC(=O)Nc3nccs3)o2)c1 was read as Ecoli rRNA inh -40.6*, CFTR F508del cor -1.9, GSIS activator 2.6 and Env fusion inh 6.6.
Screening CCCNC(=S)Nc1ccc(Cl)cc1C returned GSIS activator 7.3 and Env fusion inh 25.6.
`O=C(C[C@@H]1C[C@H]2c3cc(NC(=O)C4CCC4)ccc3O[C@H]2[C@H](CO)O1)NCC(F)(F)F` gave Ecoli rRNA inh 0.6, CFTR F508del cor 0.8, GSIS activator 4.5, Env fusion inh 92.9*[16.7 µM], Cneo AK release -3.9 and miR122 inh -1.3[16.7 µM].
CCOc1ccc(OCC)c(NC(=O)CN2CCN(c3cc(C)ccc3C)CC2)c1 was read as Env fusion inh 60.5*, Cneo AK release -2.8 and miR122 inh -0.5.
Screening CCCCn1c(=O)[nH]c(=O)c2c1nc(-c1ccc(-c3ccccc3)cc1)n2C returned Ecoli rRNA inh 3.4, CFTR F508del cor -2.6, GSIS activator 9.6, Env fusion inh 6.3, Cneo AK release -0.5 and miR122 inh -1.3.
`O=C(Nc1cccc(Cl)c1)N1C[C@H]2[C@@H](c3ccccc31)[C@H](CO)N2C(=O)C1CC1` gave Ecoli rRNA inh -16.4, CFTR F508del cor -0.3, GSIS activator -4.9, Cneo AK release -2.9 and miR122 inh 0.0[16.7 µM].
For Oc1ccc(Br)c(CN2CCN(c3ncc(Cc4ccccc4)cn3)CC2)c1 the results were Ecoli rRNA inh -34.8, CFTR F508del cor -1.7, GSIS activator 10.8 and Env fusion inh 28.6.
For COc1cc(-c2nnc(-c3cccs3)o2)cc(OC)c1OC the results were Cneo AK release 0.3 and miR122 inh -4.2.
For CC1CCc2nc3ccccc3c(C(=O)OCC(=O)NC3CCS(=O)(=O)C3)c2C1 (centres undefined) the results were Ecoli rRNA inh -28.9*, CFTR F508del cor -2.2, GSIS activator 34.7 and Env fusion inh -26.1.
For Cc1ccnc(N2C(=O)c3cccc4c([N+](=O)[O-])ccc(c34)C2=O)c1 the results were Ecoli rRNA inh 69.8, CFTR F508del cor 22.6*, GSIS activator -0.5, Cneo AK release -3.0 and miR122 inh -6.2.
Screening COc1ccccc1/C=C1\SC(=S)N(CCC(=O)NCCCn2ccnc2)C1=O returned Ecoli rRNA inh -23.9*, CFTR F508del cor 0.1, GSIS activator -32.4, Env fusion inh 16.7, Cneo AK release -1.2 and miR122 inh 4.2.
Cc1nn(Cc2ccccc2Cl)c(C)c1C(=O)NC1=NCCS1 was read as GSIS activator 16.8, Cneo AK release -2.7 and miR122 inh -6.8.
Cc1ccccc1OCC(=O)OCC(=O)NCCc1ccccc1 was read as Ecoli rRNA inh 14.1, CFTR F508del cor 15.4*, GSIS activator -0.1, Env fusion inh -0.6, Cneo AK release -0.1 and miR122 inh -2.2.
`Cn1c(-[n+]2c(-c3ccccc3)cc(-c3ccccc3)cc2-c2ccccc2)nc2c([N+](=O)[O-])cccc21` gave Ecoli rRNA inh -21.7*, GSIS activator -4.0, Env fusion inh 13.0, Cneo AK release 5.9 and miR122 inh 30.5.
Screening CC1CC(=O)NN=C1c1ccc(N(C)C)c([N+](=O)[O-])c1 (centres undefined) returned GSIS activator 28.3, Env fusion inh 73.0*, Cneo AK release 5.4 and miR122 inh -7.7.
For Cc1cc(C)cc(NC(=S)N2CCN(C(=O)c3ccco3)CC2)c1 the results were Ecoli rRNA inh 8.2, CFTR F508del cor -1.2, GSIS activator -1.6, Env fusion inh 15.5, Cneo AK release -1.3 and miR122 inh -7.8.
`Cc1cc(=O)[nH]c(N/N=C/CCc2ccccc2)n1` gave Ecoli rRNA inh -26.6*, GSIS activator 10.6 and Env fusion inh 2.9.
COC(=O)C1=CN(c2ccc(OC)cc2)C(N)=C(C#N)C1c1ccc(OC)cc1 (centres undefined) was read as Ecoli rRNA inh -26.9, CFTR F508del cor 1.4, GSIS activator 10.1 and Env fusion inh -20.2.
For O=C(O)c1ccc(C=NNC(=O)c2cccc3ccccc23)cc1 the results were Ecoli rRNA inh 1.1, CFTR F508del cor -0.7, GSIS activator 8.4 and Env fusion inh -15.4.
Screening COc1ccc(NS(=O)(=O)c2cc(NC(=O)c3ccco3)ccc2N2CCCCC2)cc1 returned GSIS activator -29.8, Env fusion inh -14.3 and miR122 inh 208.7*.
For Cc1ccnc(N2C(=O)c3ccccc3C2=O)c1 the results were Ecoli rRNA inh 12.3, CFTR F508del cor -0.1, GSIS activator -2.2, Env fusion inh 11.6, Cneo AK release 0.8 and miR122 inh -0.8.
For O=C(C[C@H]1CC[C@@H](NC(=O)c2cccc(F)c2)[C@H](CO)O1)NCc1ccc(Oc2ccccc2)cc1 the results were Ecoli rRNA inh -4.0, CFTR F508del cor -2.2, GSIS activator 3.2, Env fusion inh 68.7*[16.7 µM] and Cneo AK release -3.7.
`COc1cc(/C=C/C(=O)OCC(=O)NC(=O)NC(C)C)ccc1O` gave Ecoli rRNA inh -1.6, CFTR F508del cor 0.0, GSIS activator 17.3, Env fusion inh 57.2*, Cneo AK release 0.6 and miR122 inh -2.1.
`Cc1nnc(N2C(=O)C(O)=C(C(=O)c3ccco3)C2c2cccc([N+](=O)[O-])c2)s1` (centres undefined) gave Ecoli rRNA inh 10.7, CFTR F508del cor 3.7, GSIS activator 47.6*, Env fusion inh 1.7, Cneo AK release -1.4 and miR122 inh -3.3.
Screening OC1(C#Cc2c(-c3ccsc3)sc3ccccc23)CCCCC1 returned Ecoli rRNA inh 3.4, CFTR F508del cor 0.2, GSIS activator 88.0* and Env fusion inh 8.8.
`CCC(=O)Nc1ccc2c(c1)C(=O)N(C)C[C@@H](OC)[C@H](C)CN(C(=O)NC(C)C)[C@@H](C)CO2` gave Ecoli rRNA inh -1.9, CFTR F508del cor 1.1, GSIS activator -13.9, Cneo AK release 4.2 and miR122 inh -3.1[16.7 µM].
For COc1ccc(N2CCN(C(=O)c3ccc(Br)cc3)CC2)c([N+](=O)[O-])c1 the results were Ecoli rRNA inh -24.1*, CFTR F508del cor -1.3, GSIS activator -31.1 and Env fusion inh 9.6.
